ChEMBL document CHEMBL3860041, “Synthesis, biological evaluation and molecular modeling study of some new methoxylated 2-benzylthio-quinazoline-4(3H)-ones as nonclassical antifolates” (Bioorg Med Chem Lett, 2016)
Converted amounts (≈) assume the structure as drawn.

How the values were obtained:
Staphylococcus aureus [1] = assay: Antimicrobial activity against Staphylococcus aureus IFO 3060 measured after 24 hrs by microdilution method; format: functional; settings: IFO 3060, 24 h
[2] = Growth inhibition of human MDA-MB-435 cells at 10 uM after 48 hrs by SRB assay relative to control; format: functional; settings: MDA-MB-435, 48 h, read-out: GI
Summary of the method: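 NCI 60-cell-line panel, nine tumor subpanels; compounds tested at a single dose of 10 μM in the primary screen.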

Escherichia coli [3] = assay: Antimicrobial activity against Escherichia coli IFO 3301 at 200 ug/disc measured after 24 hrs by agar disc-diffusion method; format: functional; settings: IFO 3301, 24 h, read-out: DIZ
Escherichia coli [4] = assay: microbe, parasite or virus in culture; settings: IFO 3301, 24 h
Candida albicans = assay: Antimicrobial activity against Candida albicans IFO 0583 at 200 ug/disc measured after 48 hrs by agar disc-diffusion method; format: functional; settings: IFO 0583, 48 h, read-out: DIZ
Bacillus subtilis [5] = assay: Antimicrobial activity against Bacillus subtilis IFO 3007 at 200 ug/disc measured after 24 hrs by agar disc-diffusion method; format: functional; settings: IFO 3007, 24 h, read-out: DIZ
Bacillus subtilis [6] = assay: Antimicrobial activity against Bacillus subtilis IFO 3007 measured after 24 hrs by microdilution method; format: functional; settings: IFO 3007, 24 h
Staphylococcus aureus [7] = assay: Antimicrobial activity against Staphylococcus aureus IFO 3060 at 200 ug/disc measured after 24 hrs by agar disc-diffusion method; format: functional; settings: IFO 3060, 24 h, read-out: DIZ
Pseudomonas aeruginosa = assay: Antimicrobial activity against Pseudomonas aeruginosa IFO 3448 at 200 ug/disc measured after 24 hrs by agar disc-diffusion method; format: functional; settings: IFO 3448, 24 h, read-out: DIZ

Row | Structure (SMILES) | MIC (Staphylococcus aureus [1]) | inhibition of growth at 10 µM [2] | zone of inhibition at 200 µg/disc (Escherichia coli [3]) | MIC (Escherichia coli [4]) | zone of inhibition at 200 µg/disc (Candida albicans) | zone of inhibition at 200 µg/disc (Bacillus subtilis [5]) | MIC (Bacillus subtilis [6]) | zone of inhibition at 200 µg/disc (Staphylococcus aureus [7]) | zone of inhibition at 200 µg/disc (Pseudomonas aeruginosa)
1 | COc1cc(CSc2nc3ccc(Cl)cc3c(=O)n2-c2ccccc2)cc(OC)c1OC | 8 mg/L (≈ 17.1 µM) | 75.6% | 16 mm | 8 mg/L (≈ 17.1 µM) | 8 mm | 20 mm | 4 mg/L (≈ 8.53 µM) | 17 mm | 8 mm
2 | COc1ccc(-n2c(SCc3cc(OC)c(OC)c(OC)c3)nc3ccc(Cl)cc3c2=O)cc1 |  | 12.4% |  |  |  |  |  |  | 
3 | COc1cc2nc(SCc3cc(OC)c(OC)c(OC)c3)n(-c3ccccc3OC)c(=O)c2cc1OC |  | 100% |  |  |  |  |  |  | 
4 | COc1cc(CSc2nc3ccc(Cl)cc3c(=O)n2Cc2ccccc2)cc(OC)c1OC |  | 98.2% |  |  |  |  |  |  | 
5 | COc1cc2nc(SCc3cc(OC)c(OC)c(OC)c3)n(Cc3ccccc3)c(=O)c2cc1OC | 4 mg/L (≈ 7.86 µM) |  | 16 mm | 8 mg/L (≈ 15.7 µM) | 8 mm | 22 mm | 4 mg/L (≈ 7.86 µM) | 20 mm | 8 mm
6 | COc1ccc(CSc2nc3cc(OC)c(OC)cc3c(=O)n2-c2ccc(OC)cc2OC)cc1 |  | 38% |  |  |  |  |  |  | 
